The source of these data is publication PMC10928719 (ACS Infectious Diseases, 2024).

Like-named read-outs stand apart in the source and are kept apart here.

The test system of data set [1] is HIV-1 vector with IN mutant G118R. Nature of the data set: Single-round infection assay, IN mutant G118R. It counts as cell-based. Conditions: for resistance / loss of potency against G118R mutant: our single-round infection assays. The essentials: (§1)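 293 cells were co-transfected by calcium phosphate with pNLNgoMIVR–ΔLUC (16 μg; WT or IN mutant) plus pHCMV-g (4 μg) and washed ~6 h later. Supernatant was harvested 48 h later, clarified, filtered and diluted. HOS cells (4000/well) were pretreated 3 h at 37 °C with test compound (11 dilutions, 5 μM–0.0001 μM), then infected for 48 h. Luciferase was read and EC50 fitted by nonlinear regression.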

For data set [2], the system named is HIV-1 vector with wild-type (WT) IN. Conditions: read-out: EC50 WT, single-round HIV-1 vector, previously reported ref 46; cited from earlier work.
Data set [3] has as its system HIV-1 vector with IN mutant G118R. Conditions: single-round infection assays; cited from earlier work.
Data set [4] concerns HIV-1 vector with IN mutant R263K. Conditions: single-round infection assays; cited from earlier work.
In data set [5] the test system is HIV-1 vector with IN mutant G140S/Q148H. Conditions: single-round infection assays; cited from earlier work.
The subject of data set [6] is HIV-1 vector with wild-type (WT) IN. Put plainly: Single-round infection assay, viral construct with WT IN. It counts as cell-based. Particulars: read-out: EC50 WT, single-round HIV-1 vector, HOS cells. Summed up:
as §1

For data set [7], the system named is HIV-1 vector with IN mutant S230N. Put plainly: Single-round infection assay, IN mutant S230N. It counts as cell-based. Conditions: read-out: EC50 S230N, single-round HIV-1 vector. Summed up: as §1
Data set [8] concerns HIV-1 vector with IN mutant N155H. Put plainly: Single-round infection assay, IN mutant N155H. It is filed as cell-based. Conditions: Human immunodeficiency virus 1, read-out: EC50 N155H. Summed up:
as §1

For data set [9], the system named is HIV-1 vector with IN mutant G140S/Q148H. Nature of the data set: Single-round infection assay, IN mutant G140S/Q148H. It counts as cell-based. Conditions: Human immunodeficiency virus 1, read-out: EC50 G140S/Q148H. Summed up:
as §1

The test system of data set [10] is human osteosarcoma (HOS) cells. Nature of the data set: Cellular cytotoxicity. It is filed as cell-based. Conditions: 50% reduction in the level of ATP in HOS cells, 48 h. Summed up: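 HOS cells grown in DMEM with 5% FBS, 5% newborn calf serum and penicillin/streptomycin, then seeded at 4000 cells/well the day before the assay. Test compound was added over 250 μM to 0.05 μM and cells were held at 37 °C for 48 h. ATP luminescence reagent was read after 20 min at room temperature. CC50 came from a nonlinear regression fit.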

Data set [11] concerns HIV-1 vector with IN mutant R263K. Nature of the data set: Single-round infection assay, IN mutant R263K. Particulars: read-out: EC50 R263K, single-round HIV-1 vector. It is filed as cell-based. Summed up:
as §1

The test system of data set [12] is HIV-1 vector with IN mutant E138K/Q148K. Put plainly: Single-round infection assay, IN mutant E138K/Q148K. It counts as cell-based. Conditions: Human immunodeficiency virus 1, read-out: EC50 E138K/Q148K. The essentials: (§2)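 Vector carrying the mutant IN was made by calcium phosphate co-transfection of 293 cells with pNLNgoMIVR–ΔLUC (16 μg) and pHCMV-g (4 μg); supernatant was collected 48 h after washing. HOS cells were exposed 3 h at 37 °C to test compound (11 dilutions, 5 μM–0.0001 μM), then infected for 48 h. Luciferase luminescence gave EC50 by nonlinear regression; n = 4 independent experiments, each in triplicate.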

Data set [13] concerns HIV-1 vector with IN mutant G140A/Q148K. Put plainly: Single-round infection assay, IN mutant G140A/Q148K. It is filed as cell-based. Particulars: Human immunodeficiency virus 1, read-out: EC50 G140A/Q148K. The essentials: as §2
Data set [14] deals with HIV-1 vector with IN mutant G140S/Q148R. Nature of the data set: Single-round infection assay, IN mutant G140S/Q148R. It counts as cell-based. Conditions: Human immunodeficiency virus 1, read-out: EC50 G140S/Q148R. The essentials:
as §2

Data set [15] concerns HIV-1 vector with IN mutant L74M/G140C/Q148R. Put plainly: Single-round infection assay, IN mutant L74M/G140C/Q148R. It counts as cell-based. Particulars: Human immunodeficiency virus 1, read-out: EC50 L74M/G140C/Q148R. Summed up:
as §2

The test system of data set [16] is HIV-1 vector with IN mutant T97A/G140S/Q148H. Nature of the data set: Single-round infection assay, IN mutant T97A/G140S/Q148H. It counts as cell-based. Conditions: Human immunodeficiency virus 1, read-out: EC50 T97A/G140S/Q148H. The essentials:
as §2

For data set [17], the system named is HIV-1 vector with IN mutant E138A/G140S/Q148H. Put plainly: Single-round infection assay, IN mutant E138A/G140S/Q148H. It is filed as cell-based. Particulars: Human immunodeficiency virus 1, read-out: EC50 E138A/G140S/Q148H. Summed up: as §2
The subject of data set [18] is HIV-1 vector with IN mutant E138K/G140A/Q148K. Put plainly: Single-round infection assay, IN mutant E138K/G140A/Q148K. It counts as cell-based. Particulars: Human immunodeficiency virus 1, read-out: EC50 E138K/G140A/Q148K. Summed up: as §2
For data set [19], the system named is HIV-1 vector with IN mutant E138K/G140C/Q148R. Nature of the data set: Single-round infection assay, IN mutant E138K/G140C/Q148R. It is filed as cell-based. Conditions: Human immunodeficiency virus 1, read-out: EC50 E138K/G140C/Q148R. Summed up:
as §2

Data set [20] concerns HIV-1 vector with IN mutant E138K/G140S/Q148H. Put plainly: Single-round infection assay, IN mutant E138K/G140S/Q148H. It counts as cell-based. Particulars: Human immunodeficiency virus 1, read-out: EC50 E138K/G140S/Q148H. Summed up: as §2
For data set [21], the target named is Sso7d IN (HIV-1 integrase) (UniProt P12497+P39476). Nature of the data set: In vitro IN strand transfer assay. It counts as biochemical.

On to `C[C@@H]1CCO[C@H]2Cn3cc(C(=O)NCc4ccc(F)cc4F)c(=O)c(O)c3C(=O)N12` [DTG, dolutegravir], for which, in data set [1], the “resistance / loss of potency against G118R mutant” value (“resistance / loss of potency” for short) is 9 ×. Also, in data set [2], the EC50 was 2.6 ± 0.3 nM. Besides, the “reduction in susceptibility relative to WT, G118R” value in [3] is > 5 fold. Moreover, the “reduction in susceptibility relative to WT, R263K” value in data set [4] is 2 fold. Besides, the “reduction in susceptibility relative to WT, G140S/Q148H” value in data set [5] is recorded as 2 fold.
Take `CC(C)CCCC(C)CCN1CCn2cc(C(=O)NCc3ccc(F)cc3F)c(=O)c(O)c2C1=O` (centres unmarked) [7m]: the EC50 is 21.4 ± 2.5 nM in data set [6], 41.8 ± 4.2 nM in data set [7], 25.6 ± 4.2 nM in data set [8] and 109 ± 20.5 nM in data set [9].
A word on the CC50: it is the concentration at which the toxic effect on the cells reaches its halfway point. Read a low CC50 as greater toxicity to the cells. The molecule `O=C(NCc1ccc(F)cc1F)c1cn2cc[nH]c(=O)c2c(O)c1=O` [6a] came in with a CC50 in data set [10] of 150000 ± 19900 nM. The EC50 in data set [8] was 457 ± 21 nM; in [9], > 5000 nM.
As for `COCC(C)n1ccn2cc(C(=O)NCc3ccc(F)cc3F)c(=O)c(O)c2c1=O` (centres unmarked) [6k], the EC50 in data set [8] amounted to 5 ± 0.7 nM; in data set [9], 34.1 ± 5.4 nM.
Consider `O=C(NCc1c(F)cc(F)cc1F)c1cn2c(c(O)c1=O)C(=O)N1[C@H]3CC[C@H](C3)O[C@@H]1C2` [BIC, bictegravir], for which, in data set [1], the “resistance / loss of potency” value stood at 4 ×. Moreover, in data set [2], the EC50 was 2.4 ± 0.4 nM.
For `O=C(NCc1ccc(F)cc1F)c1cn2c(c(O)c1=O)C(=O)NCC2` [7a], the figures for the EC50 in data set [11] and in [9] were 148 ± 36.5 nM and > 5000 nM, respectively.
In the case of `CC(C)=CCC/C(C)=C/Cn1ccn2cc(C(=O)NCc3ccc(F)cc3F)c(=O)c(O)c2c1=O` [6m], the EC50 is 38.9 ± 6.7 nM in [6], 81.6 ± 7.6 nM in data set [8] and 365 ± 43.3 nM in data set [9].
In the case of `COC(Cn1ccn2cc(C(=O)NCc3ccc(F)cc3F)c(=O)c(O)c2c1=O)OC` [6l], the EC50 in data set [8] was found to be 27.7 ± 2.7 nM; in data set [9], 1150 ± 114 nM.
As usually defined, the IC50 is the concentration at which inhibition is half-maximal. Low readings indicate higher potency, high ones lower potency. In the case of `C[C@H]1CO[C@@H]2Cn3cc(C(=O)NCc4ccc(F)cc4F)c(=O)c(O)c3C(=O)N12` [CAB, cabotegravir], the “resistance / loss of potency” value in data set [1] was determined as 17 ×. The EC50 in [12] was found to be 772 ± 72.2 nM; in [13], 393 ± 51.1 nM; in data set [14] it was 415 ± 14.5 nM; in [15] it was 220 ± 41.2 nM; in data set [16], 43.7 ± 4.2 nM; in data set [17], 70.2 ± 9 nM. Besides, the EC50 in data set [18] is 610 ± 8.6 nM; in data set [19], 134.2 ± 0.3 nM; in [20], 93 ± 6.1 nM; in data set [2], 1.8 ± 0.5 nM. Further, in data set [21], it took 381 nM to reach half-maximal inhibition (IC50).
On to `COC(CN1CCn2cc(C(=O)NCc3ccc(F)cc3F)c(=O)c(O)c2C1=O)OC` [7l], for which the EC50 came out at 36.4 ± 1.3 nM in data set [1] (read-out: EC50 G118R, single-round HIV-1 vector, IN G118R); 6.3 ± 0.7 nM in [8]; 394 ± 39 nM in [9].
